Measured values from ChEMBL document CHEMBL1132348, “Structure-based identification of small molecule antiviral compounds targeted to the gp41 core structure of the human immunodeficiency virus type 1” (J Med Chem, 1999).
In brackets after ≈: the same amount, converted by molar mass.

How the values were obtained:
[1] = test system: MT-2 cells (Homo sapiens); assay: In vitro for the cytotoxicity in MT-2 cells.
[2] = test system: Human immunodeficiency virus 1; assay: Selectivity index was determined by CC50/IC50 for Cytopathic effect.; assay type: functional
In short: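 Ratio of CC50 (XTT viability in uninfected MT-2 cells) to IC50 from HIV-1 IIIB CPE protection in MT-2 cells (XTT read-out, day 6).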

[3] = Inhibitory activity against HIV-I mediated H9 cells fusion.; assay type: functional, cell-based, Human immunodeficiency virus 1
In short: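 Dye transfer fusion assay: BCECF-AM-labeled H9/HIV-1 IIIB cells co-cultured with MT-2 cells (1:10) for 2 h at 37 °C with or without compound. Fused and unfused labeled cells counted by fluorescence microscopy; percent inhibition and IC50 derived.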

[4] = Inhibitory activity against HIV-I mediated cytopathic effect in MT-2 cells; assay type: functional, cell-based; settings: Human immunodeficiency virus 1, MT2
In short: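 1×10^4 MT-2 cells infected with diluted HIV-1 IIIB in RPMI 1640 with 10% FBS, graded compound concentrations; medium changed during culture. On day 6 post-infection, XTT (1 mg/mL) added, formazan read at 450 nm after 4 h; percent CPE inhibition and IC50 calculated.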

[5] = Inhibitory activity against NC-1 binding to N-36/C-34 peptide complex; assay type: functional
In short: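 Sandwich ELISA: N-36 (2 μM) preincubated with graded compound 30 min at 37 °C, then C-34 (2 μM) added for 30 min at 37 °C. Mixture captured on wells coated with rabbit anti-N36(L6)C34 IgG (10 μg/mL), detected with mAb NC-1, biotin anti-mouse IgG, streptavidin-HRP and TMB; A450 read; IC50 via Calcusyn.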

SMILES	IC50 [3] [µg/mL]	IC50 [4] [µg/mL]	IC50 [5] [µg/mL]	CC50 [1] [µg/mL]	Selectivity index [2]
O=C(Nc1ccc(Cl)c(Cl)c1)O/N=C(/c1ccccc1)c1ccc(-c2ccccc2)cc1	> 100	> 100	> 100	74.7 (≈ 162 µM)	< 1
Cc1ccc(C(=O)Nc2cccc(C(=O)N/N=C/c3ccc(Br)cc3)c2)cc1	> 100	> 100	> 100	24.9 (≈ 57.1 µM)	< 1
C=C[C@H]1CN2CC[C@H]1C[C@@H]2[C@@H](OC(=O)c1ccc(OC)cc1)c1ccnc2ccccc12	> 100	> 100	> 100	74.1 (≈ 173 µM)	< 1
COc1ccc2c(c1)CCCC2=NOC(=O)Nc1ccccc1-c1ccccc1	> 100	> 100	> 100	46.8 (≈ 121 µM)	< 1
O=C(Nc1cc([N+](=O)[O-])ccc1-c1ccc([N+](=O)[O-])cc1)c1ccc([N+](=O)[O-])cc1Cl	> 100	> 100	> 100	47.2 (≈ 107 µM)	< 1
CC[C@H]1CN2CC[C@H]1C[C@@H]2[C@@H](OC(=O)c1ccccc1Cl)c1ccnc2ccc(OC)cc12	59.78 (≈ 129 µM)	> 100	> 100	41.3 (≈ 88.9 µM)	< 1
CC(c1nc2ccc(Cl)cc2c(=O)n1Cc1ccccc1)N(C(=O)c1ccc([N+](=O)[O-])cc1)c1ccc(F)cc1 (stereo not given)	> 100	> 100	> 100	30.2 (≈ 54.2 µM)	< 1

Continued, in another order:

IC50 [3] [µg/mL]	IC50 [4] [µg/mL]	IC50 [5] [µg/mL]	SMILES	CC50 [1] [µg/mL]	Selectivity index [2]
> 100	> 100	> 100	CC(Nc1ccccc1Cl)c1nc2ccccc2c(=O)n1Cc1ccccc1 (stereo not given)	86.8 (≈ 223 µM)	< 1
21.85 (≈ 29.7 µM)	30.8 (≈ 41.8 µM)	3.18 (≈ 4.32 µM)	Cc1ccc(/N=N/c2c(S(=O)(=O)O)cc3cc(S(=O)(=O)O)cc(Nc4nc(Cl)nc(N(C)c5ccccc5)n4)c3c2O)c(S(=O)(=O)O)c1	290 (≈ 394 µM)	9.43
> 100	> 100	> 100	Cc1ccc(N(C(=O)Nc2ccc(Cl)c(Cl)c2)C(C)c2nc(O)c3ccccc3n2)c(C)c1 (stereo not given)	39.2 (≈ 81.5 µM)	< 1
> 100	> 100	> 100	Cc1ccc(N(C(=O)Nc2cccc(Cl)c2)C(C)c2nc(O)c3ccccc3n2)c(C)c1 (stereo not given)	54 (≈ 121 µM)	< 1
> 100	> 100	> 100	COC(=O)c1cc(C(=O)OC)cc(N(C(=O)Nc2ccc(Cl)c(Cl)c2)C(C)c2nc3ccccc3c(=O)n2Cc2ccccc2)c1 (stereo not given)	20.9 (≈ 31.8 µM)	< 1
52.27 (≈ 126 µM)	> 100	> 100	O=P(CCP(c1ccccc1)c1ccccc1)(c1ccccc1)c1ccccc1	28.9 (≈ 69.7 µM)	< 1
> 100	> 100	> 100	Cc1ccc(N(C(=O)Nc2ccccc2)C(C)c2nc(O)c3ccccc3n2)c(C)c1 (stereo not given)	40.8 (≈ 98.8 µM)	< 1
> 100	> 100	> 100	C/C(=N/OC(=O)NS(=O)(=O)c1ccc(C)cc1)c1cc2ccccc2oc1=O	286 (≈ 714 µM)	< 1
4.95 (≈ 4.55 µM)	8.29 (≈ 7.61 µM)	0.73 (≈ 0.67 µM)	COc1ccc(S(=O)(=O)O)cc1/N=N/c1c(S(=O)(=O)O)cc2cc(Nc3nc(Nc4ccccc4)nc(Nc4cc(C)c(/N=N/c5cc(S(=O)(=O)O)cc6cc(S(=O)(=O)O)cc(O)c56)cc4OC)n3)ccc2c1O	292 (≈ 268 µM)	35.2
